Measurements reported in ChEMBL document CHEMBL1158074, “Cytotoxic constituents from the formosan soft coral Clavularia inflata var. luzoniana” (J Nat Prod, 2006).
≈ marks a conversion by molar mass, not a printed value. Calls of active or inactive are those of the source. The rule behind the calls is not given here.

How the values were obtained:
P388 = assay: Cytotoxicity against mouse P388 cells; assay type: functional; conditions: for EC50: read-out: ED50 (the source's name)
Summary of the method: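 P-388 mouse lymphocytic leukemia cells were provided by an academic laboratory at the University of Illinois at Chicago. Activity is expressed as an ED50.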

HT-29 = assay: Cytotoxicity against human HT 29 cells; assay type: functional, cell-based
Summary of the method: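 HT-29 human colon adenocarcinoma cells were obtained from the American Type Culture Collection. The value is reported as an ED50.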

| SMILES | EC50 (P388) | EC50 (HT-29; read-out: ED50 (the source's name)) | Activity (P388) | Activity (HT-29) | EC50 (HT-29; read-out: EC50) |
| --- | --- | --- | --- | --- | --- |
| C=C1[C@@H]2[C@@H](OC(C)=O)OC=C([C@H](OC(C)=O)[C@@H](C=C(C)C)OC(C)=O)[C@H]2CC/C(C)=C/[C@H](OC(=O)c2ccccc2)[C@H]1O | 0.5 µg/mL (≈ 0.838 µM) | 1.2 µg/mL (≈ 2.01 µM) |  |  |  |
| CC1(C)[C@@H]2[C@@H]3[C@H](C[C@@H](O)[C@@]3(C)O)[C@@](C)(O)CC[C@@H]21 |  |  | inactive | inactive |  |
| C=C1CC[C@H]2[C@@H]([C@H]3C(C)=CC[C@@]13OO)C2(C)C |  |  | inactive | inactive |  |
| C=C1CC[C@H]2[C@@H]([C@@H]3[C@@H]1C[C@@H](O)[C@@]3(C)O)C2(C)C |  |  | inactive | inactive |  |
| CC(=O)C(O)C[C@@H]1[C@@H]([C@@H]2[C@H]3CC[C@@]23C)C1(C)C (stereo partly specified) |  |  | inactive | inactive |  |
| C=C1CC/C=C(\C)C/C=C2/[C@H](C(C)C)CC[C@@]2(C)C[C@@H]1O | 3.6 µg/mL (≈ 12.5 µM) |  |  | inactive |  |
| C=C1CC/C=C(\C)C/C=C2/[C@H](C(C)C)CC[C@@]2(C)CC1=O | 0.6 µg/mL (≈ 2.09 µM) |  |  |  | 2.8 µg/mL (≈ 9.77 µM) |
| C=C1CC/C=C(\C)C/C=C2/[C@H](C(C)C)[C@@H](O)C[C@@]2(C)CC1=O | 1.5 µg/mL (≈ 4.96 µM) |  |  | inactive |  |
